For four compounds, Ratio, MIC and Activity results are on record in ChEMBL document CHEMBL3758165, “In vitro interactions between anidulafungin and nonsteroidal anti-inflammatory drugs on biofilms of Candida spp” (2016).

Holding throughout (type): functional
Experiment [1] has as its system Candida albicans. Kind of experiment: Antibiofilm activity against Candida albicans ATCC 24433 assessed as fractional inhibitory concentration by two dimensional checkerboard dilution method in presence of diclofenac. In a few lines: (§1)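 Preformed 48 h disk biofilms (RPMI 1640, MOPS pH 7, 37 °C), PBS-washed, exposed 24 h at 37 °C on rocker to two-dimensional checkerboard of anidulafungin plus NSAID in RPMI; NSAID final 0.1 µM to 100 mM. XTT reduction at 490 nm; SMIC = combination giving 50% metabolic reduction versus drug-free control; FIC index calculated; triplicate on different days.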

The test system of experiment [2] is Nakaseomyces glabratus. As to the kind of experiment: Antibiofilm activity against Candida glabrata ATCC 15126 assessed as fractional inhibitory concentration by two dimensional checkerboard dilution method in presence of aspirin. Summed up: as §1
For experiment [3], the system named is Candida albicans. As to the kind of experiment: Antibiofilm activity against Candida albicans ATCC 90028 assessed as fractional inhibitory concentration by two dimensional checkerboard dilution method in presence of aspirin. In a few lines: as §1
For experiment [4], the system named is Candida albicans. As to the kind of experiment: Antibiofilm activity against Candida albicans ATCC 24433 by two dimensional checkerboard dilution method in presence of diclofenac. In a few lines: as §1
For experiment [5], the system named is Candida albicans. Kind of experiment: Antibiofilm activity against Candida albicans 17a18 by two dimensional checkerboard dilution method in presence of aspirin. In a few lines: as §1
Experiment [6] relates to Nakaseomyces glabratus. As to the kind of experiment: Antibiofilm activity against Candida glabrata 18a10 by two dimensional checkerboard dilution method in presence of aspirin. Summed up:
as §1

The subject of experiment [7] is Nakaseomyces glabratus. As to the kind of experiment: Antibiofilm activity against Candida glabrata ATCC 15126 by two dimensional checkerboard dilution method in presence of aspirin. Summed up: as §1
Experiment [8] has as its system Candida albicans. Kind of experiment: Antibiofilm activity against Candida albicans ATCC 10231 after 48 hrs by XTT reduction assay relative to control. Also noted: scale not given: the % may be the effect or the level left. Summed up: (§2)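 Biofilms grown on autoclaved PVC disks: 1·10^6 cfu ml-1 cells, adhesion 1.5 h at 37 °C shaking 100 rpm, PBS wash, then 48 h at 37 °C in RPMI 1640 (MOPS, pH 7). Metabolic activity read by XTT–menadione reduction, 2 h at 37 °C, supernatant formazan at 490 nm, relative to drug-free control; triplicate on different days.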
Background: Tetrazolium assays rely on reduction of a dye to a coloured formazan, in cell work by metabolically active cells.

Experiment [9] relates to Meyerozyma guilliermondii. As to the kind of experiment: Antibiofilm activity against Candida guilliermondii ATCC 6260 by two dimensional checkerboard dilution method in presence of ibuprofen. In a few lines: as §1
Experiment [10] deals with Meyerozyma guilliermondii. Kind of experiment: Antibiofilm activity against Candida guilliermondii a410 assessed as fractional inhibitory concentration by two dimensional checkerboard dilution method in presence of aspirin. Summed up:
(§3)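 Biofilms were grown on PVC disks from 2 ml of a 1·10^6 cfu/ml cell suspension. Adhesion ran 1.5 h at 37 °C with shaking at 100 rpm. Disks were PBS-washed, then matured 48 h at 37 °C in RPMI 1640 (MOPS, pH 7). Biofilms were washed again and given 24 h at 37 °C of anidulafungin/NSAID checkerboard combinations (NSAID final 0.1 µM–100 mM). Read-out was XTT-menadione (2 h, 37 °C, 490 nm). SMIC was defined as 50% reduction versus drug-free control, from which FICI was calculated. Triplicates were run on different days.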

Experiment [11] has as its system Meyerozyma guilliermondii. Kind of experiment: Antibiofilm activity against Candida guilliermondii a410 assessed as fractional inhibitory concentration by two dimensional checkerboard dilution method in presence of ibuprofen. In a few lines:
as §3

In experiment [12] the test system is Candida albicans. As to the kind of experiment: Antibiofilm activity against Candida albicans ATCC 24433 assessed as fractional inhibitory concentration by two dimensional checkerboard dilution method in presence of aspirin. In a few lines:
as §1

The test system of experiment [13] is Nakaseomyces glabratus. As to the kind of experiment: Antibiofilm activity against Candida glabrata 18a10 assessed as fractional inhibitory concentration by two dimensional checkerboard dilution method in presence of ibuprofen. Summed up: as §1
For experiment [14], the system named is Candida albicans. As to the kind of experiment: Antibiofilm activity against Candida albicans ATCC 90028 assessed as fractional inhibitory concentration by two dimensional checkerboard dilution method in presence of diclofenac. In a few lines:
as §1

Experiment [15] deals with Candida albicans. As to the kind of experiment: Antibiofilm activity against Candida albicans ATCC 90028 assessed as fractional inhibitory concentration by two dimensional checkerboard dilution method in presence of ibuprofen. Summed up:
as §1

The test system of experiment [16] is Nakaseomyces glabratus. Kind of experiment: Antibiofilm activity against Candida glabrata 18a10 by two dimensional checkerboard dilution method in presence of ibuprofen. In a few lines: as §1
Experiment [17] relates to Meyerozyma guilliermondii. Kind of experiment: Antibiofilm activity against Candida guilliermondii a83 by two dimensional checkerboard dilution method in presence of diclofenac. In a few lines: as §3
The test system of experiment [18] is Candida albicans. Kind of experiment: Antibiofilm activity against Candida albicans ATCC 24433 assessed as fractional inhibitory concentration by two dimensional checkerboard dilution method in presence of ibuprofen. In a few lines:
as §1

Experiment [19] deals with Nakaseomyces glabratus. As to the kind of experiment: Antibiofilm activity against Candida glabrata 18a10 assessed as fractional inhibitory concentration by two dimensional checkerboard dilution method in presence of diclofenac. In a few lines: as §1
In experiment [20] the test system is Candida albicans. Kind of experiment: Antibiofilm activity against Candida albicans 17a18 by two dimensional checkerboard dilution method in presence of diclofenac. In a few lines: as §1
For experiment [21], the system named is Nakaseomyces glabratus. Kind of experiment: Antibiofilm activity against Candida glabrata 18a10 after 48 hrs by XTT reduction assay relative to control. Also noted: scale not given: the % may be the effect or the level left. In a few lines:
as §2

Experiment [22] has as its system Candida albicans. Kind of experiment: Antibiofilm activity against Candida albicans ATCC 24433 after 48 hrs by XTT reduction assay relative to control. Also noted: scale not given: the % may be the effect or the level left. Summed up:
as §2

The test system of experiment [23] is Meyerozyma guilliermondii. Kind of experiment: Antibiofilm activity against Candida guilliermondii a83 assessed as fractional inhibitory concentration by two dimensional checkerboard dilution method in presence of ibuprofen. Summed up:
as §3

Experiment [24] deals with Candida albicans. Kind of experiment: Antibiofilm activity against Candida albicans ATCC 10231 by two dimensional checkerboard dilution method in presence of aspirin. In a few lines: as §1
The test system of experiment [25] is Candida albicans. As to the kind of experiment: Antibiofilm activity against Candida albicans ATCC 90028 by two dimensional checkerboard dilution method in presence of ibuprofen. In a few lines: as §1
The test system of experiment [26] is Meyerozyma guilliermondii. Kind of experiment: Antibiofilm activity against Candida guilliermondii a410 after 48 hrs by XTT reduction assay relative to control. Also on record: scale not given: the % may be the effect or the level left. Summed up:
as §2

Experiment [27] relates to Candida albicans. As to the kind of experiment: Antibiofilm activity against Candida albicans ATCC 90028 by two dimensional checkerboard dilution method in presence of diclofenac. In a few lines: as §1
In experiment [28] the test system is Nakaseomyces glabratus. As to the kind of experiment: Antibiofilm activity against Candida glabrata ATCC 15126 by two dimensional checkerboard dilution method in presence of diclofenac. In a few lines: as §1
Experiment [29] has as its system Nakaseomyces glabratus. As to the kind of experiment: Antibiofilm activity against Candida glabrata 18a10 by two dimensional checkerboard dilution method in presence of diclofenac. In a few lines: as §1
Experiment [30] deals with Meyerozyma guilliermondii. Kind of experiment: Antibiofilm activity against Candida guilliermondii a83 by two dimensional checkerboard dilution method in presence of ibuprofen. Summed up: as §3
Experiment [31] concerns Meyerozyma guilliermondii. Kind of experiment: Antibiofilm activity against Candida guilliermondii a410 by two dimensional checkerboard dilution method in presence of diclofenac. In a few lines: as §3
Experiment [32] deals with Nakaseomyces glabratus. Kind of experiment: Antibiofilm activity against Candida glabrata ATCC 15126 assessed as fractional inhibitory concentration by two dimensional checkerboard dilution method in presence of diclofenac. Summed up: as §1
The subject of experiment [33] is Meyerozyma guilliermondii. Kind of experiment: Antibiofilm activity against Candida guilliermondii a410 at 1 mM after 24 hrs by XTT reduction assay relative to control. Also noted: scale not given: the % may be the effect or the level left. Summed up:
(§4)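 Biofilms grown on sterilized PVC disks: 1·10^6 cfu/ml Candida cells adhered for 1.5 h at 37 °C with shaking, washed with PBS, then matured 48 h at 37 °C in RPMI 1640 (MOPS, pH 7). Preformed biofilms were washed and exposed to drug, alone or in two-dimensional checkerboard combination, in RPMI 1640 for 24 h at 37 °C on a rocker.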

Experiment [34] deals with Candida albicans. Kind of experiment: Antibiofilm activity against Candida albicans ATCC 24433 at 1 mM after 24 hrs by XTT reduction assay relative to control. Also on record: scale not given: the % may be the effect or the level left. Summed up: as §4
Experiment [35] has as its system Meyerozyma guilliermondii. Kind of experiment: Antibiofilm activity against Candida guilliermondii a410 at 0.1 uM to 100 mM after 48 hrs by XTT reduction assay relative to control. Also on record: scale not given: the % may be the effect or the level left. In a few lines:
as §4

Experiment [36] has as its system Meyerozyma guilliermondii. As to the kind of experiment: Antibiofilm activity against Candida guilliermondii a410 at 0.2 mM after 24 hrs by XTT reduction assay relative to control. Also on record: scale not given: the % may be the effect or the level left. In a few lines: as §4

`CCCCCOc1ccc(-c2ccc(-c3ccc(C(=O)N[C@@H]4C[C@@H](O)[C@@H](O)NC(=O)[C@@H]5[C@@H](O)[C@@H](C)CN5C(=O)[C@H]([C@@H](C)O)NC(=O)[C@H]([C@H](O)[C@@H](O)c5ccc(O)cc5)NC(=O)[C@@H]5C[C@@H](O)CN5C(=O)[C@H]([C@H](C)O)NC4=O)cc3)cc2)cc1`: the Ratio with Candida albicans [1] was determined as 0.05; with Nakaseomyces glabratus [2], 0.05; in the experiment on Candida albicans [3], 0.05; in experiment [10], 0.05; in experiment [11] it was 0.2; with Candida albicans [12] it was 0.05. Also, the Ratio was 0.05 with Nakaseomyces glabratus [13]; 0.05 in the experiment with Candida albicans [14]; 0.2 with Candida albicans [15]; 0.2 with Candida albicans [18]; 0.1 in the experiment with Nakaseomyces glabratus [19]; 0.05 in experiment [23]. In the experiment on Nakaseomyces glabratus [32], the Ratio was 0.1. For the same compound, the MIC in the experiment with Candida albicans [4] amounted to 0.1 µg/mL; in the experiment on Candida albicans [5] it was 0.1 µg/mL; with Nakaseomyces glabratus [6], 0.1 µg/mL; in the experiment with Nakaseomyces glabratus [7] it was 0.1 µg/mL; in [9], 0.4 µg/mL; with Nakaseomyces glabratus [16], 0.1 µg/mL. The MIC in experiment [17] was 0.2 µg/mL; in the experiment with Candida albicans [20] it was 0.1 µg/mL; in the experiment on Candida albicans [24], 0.1 µg/mL; in the experiment on Candida albicans [25], 0.4 µg/mL; in the experiment with Candida albicans [27] it was 0.1 µg/mL; with Nakaseomyces glabratus [28], 0.2 µg/mL. Also, the values for the MIC (in the experiment on Nakaseomyces glabratus [29]; in experiment [30]; in [31]) were 0.2 µg/mL, 0.1 µg/mL and 0.1 µg/mL, respectively. Further, the Activity in the experiment on Candida albicans [8] is listed as 33.98%; with Nakaseomyces glabratus [21] it was 37.42%; with Candida albicans [22], 25.06%; in experiment [26], 45.62%.

For `CC(=O)Oc1ccccc1C(=O)O` [ASPIRIN], the Activity in experiment [33] is 43.25%; in the experiment with Candida albicans [34], 48.75%.

`O=C([O-])Cc1ccccc1Nc1c(Cl)cccc1Cl.[Na+]` [DICLOFENAC SODIUM]: in experiment [35], the Activity came out at 58.69%.

Take `CC(C)Cc1ccc(C(C)C(=O)O)cc1` (stereo unspecified) [IBUPROFEN]: in experiment [36], the Activity amounted to 53.24%.
